{"data": "Experimental data gathered from unrelated publications", "PIP5K1A": "Phosphatidylinositol 4-phosphate 5-kinase type-1 alpha (PIP5K1A, Homo sapiens, UniProt Q99755)", "KDR": "Vascular endothelial growth factor receptor 2 (KDR, Homo sapiens, UniProt P35968)"}
{"Compound": "Cc1cc(S(=O)(=O)N[C@H]2CC[C@H](CN3CCN(c4ccc(C5CCC(=O)NC5=O)cc4F)CC3)CC2)ccc1Nc1ncc(C(F)(F)F)c(N2CCC[C@](C)(O)C2)n1 (stereo partly drawn)", "target": "PIP5K1A", "assay": "binding, competition with immobilised ligand", "conditions": "1 µM", "endpoint": "remaining binding", "result": "70%"}
{"Compound": "CC(C)c1ccc(Sc2ccc3nnc(C(F)(F)F)n3n2)cc1", "target": "Glutamate NMDA receptor; Grin1/Grin2a (Grin1/Grin2a, Rattus norvegicus, UniProt P35439+Q00959)", "assay": "ion current, two-electrode voltage clamp", "conditions": "30 µM, oocytes", "endpoint": "remaining activity", "result": "97%"}
{"Compound": "CNS(=O)(=O)c1ccc(Nc2ncc(C(F)(F)F)c(N3CCC[C@](C)(O)C3)n2)c(C)c1", "target": "PIP5K1A", "assay": "binding, competition with immobilised ligand", "conditions": "1 µM", "endpoint": "remaining binding", "result": "100%"}
{"Compound": "CCCCC(=O)Nc1ccc(-c2ccc3ncn(CCC)c(=O)c3c2)cn1", "target": "Interleukin-1 receptor-associated kinase 3 (IRAK3, Homo sapiens, UniProt Q9Y616)", "assay": "binding, competition with immobilised ligand", "conditions": "0.5 µM", "endpoint": "remaining binding", "result": "99%"}
{"Compound": "Cc1cc(O)c(-c2ccc([C@@H](C)CN(C)C)cc2)c2c1[nH]c(=O)c1sccc12", "target": "Serine/threonine-protein kinase Nek4 (NEK4, Homo sapiens, UniProt P51957)", "assay": "enzyme activity, inhibitor", "conditions": "0.1 µM", "endpoint": "inhibition", "result": "0.965%"}
{"Compound": "COc1ccc(-c2cc(=O)c3c(O)cc(O[C@@H]4O[C@H](CO[C@@H]5O[C@@H](C)[C@H](O)[C@@H](O)[C@H]5O)[C@@H](O)[C@H](O)[C@H]4O)cc3o2)cc1O", "target": "KDR", "assay": "enzyme activity, inhibitor, TR-FRET", "conditions": "40 µM", "endpoint": "inhibition", "result": "51.5%"}
{"Compound": "C1=C/COCc2cc(ccc2OCCN2CCCC2)Nc2nccc(n2)-c2cccc(c2)COC/1", "target": "1-phosphatidylinositol 3-phosphate 5-kinase (PIKFYVE, Homo sapiens, UniProt Q9Y2I7)", "assay": "cell-free assay", "conditions": "0.1 µM", "endpoint": "remaining signal", "result": "17%"}
{"Compound": "COc1ccc2oc(-c3ccc4nc(N)oc4c3)c/c(=N\\c3ccccc3NC(=O)CCN)c2c1", "target": "Activin receptor type-1-like (ACVRL1, Homo sapiens, UniProt P37023)", "assay": "binding", "conditions": "1 µM", "endpoint": "remaining binding", "result": "106%"}
{"Compound": "CC(=O)/C=C/C=C(C)/C=C/C1=C(C)CC(O)CC1(C)C (stereo in doubt)", "target": "D14 (Oryza sativa, UniProt Q10QA5)", "assay": "thermal stability, DSF", "conditions": "10 µM", "endpoint": "ΔTm", "result": "2.75 °C"}
{"Compound": "CC(=O)ON=C1C=CC(=C(C#N)c2ccccc2)C=C1", "target": "Glycogen synthase kinase-3 beta (GSK3B, Homo sapiens, UniProt P49841)", "assay": "enzyme activity, inhibitor, ADP detection", "conditions": "20 µM", "endpoint": "activity vs control", "result": "82%"}
{"Compound": "CC1=C(/C=C/C(C)=C/C=C/C(C)=C/C=C/C=C(C)/C=C/C=C(C)/C=C/C2=C(C)CCCC2(C)C)C(C)(C)CCC1", "target": "KDR", "assay": "enzyme activity, inhibitor, TR-FRET", "conditions": "40 µM", "endpoint": "inhibition", "result": "-6.3%"}
{"Compound": "CCN1/C(=C/C(C)=O)Sc2ccc(F)cc21", "target": "Vasopressin V1b receptor (AVPR1B, Homo sapiens, UniProt P47901)", "assay": "ligand displacement, radioligand", "conditions": "10 µM", "endpoint": "inhibition", "result": "2.63%"}
